The structures appear in SMILES notation.

This note sets out measurements from ChEMBL document CHEMBL1123180, “Improved glucose tolerance in rats treated with oxazolidinediones” (1986).

In assay [1] the test system is Rattus norvegicus. Nature of the assay: Compound was tested for the ability to lower blood sugar level at the dose of 25 mg/kg in fasted rats, by using glucose tolerance test(GTT). The assay is classed as functional. The gist of the method: (§1)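 Male albino rats, groups of five or six, fasted 18–24 h. Glucose 1 g/kg given ip; test drug (0.1 to 100 mg/kg) or water (controls) given orally. Tail-vein blood sampled over 0–3 h; glucose (mg/100 mL) measured by Autoanalyser ferricyanide method. Value is percent lowering of blood glucose vs controls at 0.5 h; a lowering of ≥9% is needed for P = 0.05.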

In assay [2] the test system is Rattus norvegicus. Nature of the assay: Ability to lower blood sugar level at the dose of 100 mg/kg in fasted rats, by using glucose tolerance test(GTT). The assay is classed as functional. The essentials: as §1
Assay [3] relates to Rattus norvegicus. Nature of the assay: Ability to lower blood sugar level at the dose of 10 mg/kg in fasted rats, by using glucose tolerance test(GTT). The assay is classed as functional. The gist of the method: as §1
Assay [4] deals with Rattus norvegicus. Nature of the assay: Compound was tested for the ability to lower blood sugar level at the dose of 25 mg/kg in rats, by using glucose tolerance test(GTT). The assay is classed as functional. The gist of the method:
as §1

The test system of assay [5] is Rattus norvegicus. Nature of the assay: Ability to lower blood sugar level at the dose of 25 mg/kg in fasted rats, by using glucose tolerance test(GTT).

As to `COc1ccc([N+](=O)[O-])cc1C1OC(=O)NC1=O` (stereo not given), the Blood sugar lowering in assay [1] came to 17%.

For `O=C1NC(=O)C(c2ccccc2)O1` (stereo not given) [PEMOLINE DIONE], the Blood sugar lowering in assay [2] is reported as 35%; in assay [3] it was 13%; in assay [4], 26%.

The compound `COc1cccc([N+](=O)[O-])c1C1OC(=O)NC1=O` (stereo not given) gave a Blood sugar lowering in assay [5] of 10%.
